Results published in ChEMBL document CHEMBL1129660, “Studies on 6-aminoquinolones: synthesis and antibacterial evaluation of 6-amino-8-methylquinolones” (J Med Chem, 1996).
Converted amounts (≈) assume the structure as drawn.

System: Escherichia coli
Assay: Antibacterial activity tested against Escherichia coli ATCC 8739
Type: functional
How it was run: (§1)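 MICs (µg/mL) determined by conventional agar dilution against a panel of eight Gram-negative and five Gram-positive reference strains.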

| Compound | MIC [µg/mL] |
| --- | --- |
| CN1CCN(c2c(N)cc3c(=O)c(C(=O)O)cn(C4CC4)c3c2F)CC1 | 1 (≈ 2.77 µM) |
| Cc1c(N2CCCC(C)C2)c(N)cc2c(=O)c(C(=O)O)cn(C3CC3)c12 (stereo not given) | 0.03 (≈ 0.0844 µM) |
| Cc1c(N2CCC(C)CC2)c([N+](=O)[O-])cc2c(=O)c(C(=O)O)cn(C3CC3)c12 | 32 (≈ 83 µM) |
| CN1CCN(c2nc3c(cc2N)c(=O)c(C(=O)O)cn3C2CC2)CC1 | 0.125 (≈ 0.364 µM) |
| Cc1c(N2CC3CCC2CC3)c(N)cc2c(=O)c(C(=O)O)cn(C3CC3)c12 | 4 (≈ 10.9 µM) |

System: Escherichia coli
Assay: Antibacterial activity tested against Escherichia coli ISF 432
Type: functional
How it was run: as §1

| Compound | MIC [µg/mL] |
| --- | --- |
| CN1CCN(c2c(N)cc3c(=O)c(C(=O)O)cn(C4CC4)c3c2F)CC1 | 0.06 (≈ 0.166 µM) |
| Cc1c(N2CCCC(C)C2)c(N)cc2c(=O)c(C(=O)O)cn(C3CC3)c12 (stereo not given) | 0.03 (≈ 0.0844 µM) |
| Cc1c(N2CCC(C)CC2)c([N+](=O)[O-])cc2c(=O)c(C(=O)O)cn(C3CC3)c12 | 2 (≈ 5.19 µM) |
| CN1CCN(c2nc3c(cc2N)c(=O)c(C(=O)O)cn3C2CC2)CC1 | 0.06 (≈ 0.175 µM) |
| Cc1c(N2CC3CCC2CC3)c(N)cc2c(=O)c(C(=O)O)cn(C3CC3)c12 | 0.3 (≈ 0.816 µM) |

System: Enterobacter cloacae
Assay: Antibacterial activity tested against Enterobacter cloacae OMNFI 174
Type: functional

| Compound | MIC [µg/mL] |
| --- | --- |
| CN1CCN(c2c(N)cc3c(=O)c(C(=O)O)cn(C4CC4)c3c2F)CC1 | 0.25 (≈ 0.694 µM) |
| Cc1c(N2CCCC(C)C2)c(N)cc2c(=O)c(C(=O)O)cn(C3CC3)c12 (stereo not given) | 1 (≈ 2.81 µM) |
| Cc1c(N2CCC(C)CC2)c([N+](=O)[O-])cc2c(=O)c(C(=O)O)cn(C3CC3)c12 | 64 (≈ 166 µM) |
| CN1CCN(c2nc3c(cc2N)c(=O)c(C(=O)O)cn3C2CC2)CC1 | 0.125 (≈ 0.364 µM) |
| Cc1c(N2CC3CCC2CC3)c(N)cc2c(=O)c(C(=O)O)cn(C3CC3)c12 | 4 (≈ 10.9 µM) |

System: Bacteria
Assay: Geometric mean of antibacterial activity (Gram +ve bacteria) of the compound
Type: functional
How it was run: (§2)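 Geometric means calculated from agar-dilution MICs (µg/mL), taken separately across the five Gram-positive and the eight Gram-negative panel strains.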

| Compound | Geometric mean |
| --- | --- |
| CN1CCN(c2c(N)cc3c(=O)c(C(=O)O)cn(C4CC4)c3c2F)CC1 | 8 |
| Cc1c(N2CCCC(C)C2)c(N)cc2c(=O)c(C(=O)O)cn(C3CC3)c12 (stereo not given) | 0.162 |
| Cc1c(N2CCC(C)CC2)c([N+](=O)[O-])cc2c(=O)c(C(=O)O)cn(C3CC3)c12 | 8 |
| CN1CCN(c2nc3c(cc2N)c(=O)c(C(=O)O)cn3C2CC2)CC1 | 6.063 |
| Cc1c(N2CC3CCC2CC3)c(N)cc2c(=O)c(C(=O)O)cn(C3CC3)c12 | 0.246 |

System: not listed separately
Assay: Geometric mean of antibacterial activity (Gram -ve bacteria) of the compound
Type: functional
How it was run: as §2

| Compound | Geometric mean |
| --- | --- |
| CN1CCN(c2c(N)cc3c(=O)c(C(=O)O)cn(C4CC4)c3c2F)CC1 | 0.699 |
| Cc1c(N2CCCC(C)C2)c(N)cc2c(=O)c(C(=O)O)cn(C3CC3)c12 (stereo not given) | 0.414 |
| Cc1c(N2CCC(C)CC2)c([N+](=O)[O-])cc2c(=O)c(C(=O)O)cn(C3CC3)c12 | 38.054 |
| CN1CCN(c2nc3c(cc2N)c(=O)c(C(=O)O)cn3C2CC2)CC1 | 0.416 |
| Cc1c(N2CC3CCC2CC3)c(N)cc2c(=O)c(C(=O)O)cn(C3CC3)c12 | 2.141 |

System: Klebsiella pneumoniae
Assay: Antibacterial activity tested against Klebsiella pneumoniae (Klebsiella pneumoniae) ATCC 10031
Type: functional
How it was run: as §1

| Compound | MIC [µg/mL] |
| --- | --- |
| CN1CCN(c2c(N)cc3c(=O)c(C(=O)O)cn(C4CC4)c3c2F)CC1 | 0.06 (≈ 0.166 µM) |
| Cc1c(N2CCCC(C)C2)c(N)cc2c(=O)c(C(=O)O)cn(C3CC3)c12 (stereo not given) | 0.03 (≈ 0.0844 µM) |
| Cc1c(N2CCC(C)CC2)c([N+](=O)[O-])cc2c(=O)c(C(=O)O)cn(C3CC3)c12 | 64 (≈ 166 µM) |
| CN1CCN(c2nc3c(cc2N)c(=O)c(C(=O)O)cn3C2CC2)CC1 | 0.03 (≈ 0.0874 µM) |
| Cc1c(N2CC3CCC2CC3)c(N)cc2c(=O)c(C(=O)O)cn(C3CC3)c12 | 0.03 (≈ 0.0816 µM) |

System: Proteus vulgaris
Assay: Antibacterial activity tested against Proteus vulgaris CNUR 5
Type: functional
How it was run: as §1

| Compound | MIC [µg/mL] |
| --- | --- |
| CN1CCN(c2c(N)cc3c(=O)c(C(=O)O)cn(C4CC4)c3c2F)CC1 | 32 (≈ 88.8 µM) |
| Cc1c(N2CCCC(C)C2)c(N)cc2c(=O)c(C(=O)O)cn(C3CC3)c12 (stereo not given) | 32 (≈ 90 µM) |
| Cc1c(N2CCC(C)CC2)c([N+](=O)[O-])cc2c(=O)c(C(=O)O)cn(C3CC3)c12 | 64 (≈ 166 µM) |
| CN1CCN(c2nc3c(cc2N)c(=O)c(C(=O)O)cn3C2CC2)CC1 | 64 (≈ 186 µM) |
| Cc1c(N2CC3CCC2CC3)c(N)cc2c(=O)c(C(=O)O)cn(C3CC3)c12 | 64 (≈ 174 µM) |

System: Providencia stuartii
Assay: Antibacterial activity tested against Providencia stuartii CNUR 5
Type: functional
How it was run: as §1

| Compound | MIC [µg/mL] |
| --- | --- |
| CN1CCN(c2c(N)cc3c(=O)c(C(=O)O)cn(C4CC4)c3c2F)CC1 | 4 (≈ 11.1 µM) |
| Cc1c(N2CCCC(C)C2)c(N)cc2c(=O)c(C(=O)O)cn(C3CC3)c12 (stereo not given) | 0.25 (≈ 0.703 µM) |
| Cc1c(N2CCC(C)CC2)c([N+](=O)[O-])cc2c(=O)c(C(=O)O)cn(C3CC3)c12 | 64 (≈ 166 µM) |
| CN1CCN(c2nc3c(cc2N)c(=O)c(C(=O)O)cn3C2CC2)CC1 | 2 (≈ 5.82 µM) |
| Cc1c(N2CC3CCC2CC3)c(N)cc2c(=O)c(C(=O)O)cn(C3CC3)c12 | 1 (≈ 2.72 µM) |

System: Pseudomonas aeruginosa
Assay: Antibacterial activity tested against P. ae (Pseudomonas aeruginosa) ATCC 9027
Type: functional
How it was run: as §1

| Compound | MIC [µg/mL] |
| --- | --- |
| CN1CCN(c2c(N)cc3c(=O)c(C(=O)O)cn(C4CC4)c3c2F)CC1 | 2 (≈ 5.55 µM) |
| Cc1c(N2CCCC(C)C2)c(N)cc2c(=O)c(C(=O)O)cn(C3CC3)c12 (stereo not given) | 4 (≈ 11.3 µM) |
| Cc1c(N2CCC(C)CC2)c([N+](=O)[O-])cc2c(=O)c(C(=O)O)cn(C3CC3)c12 | 64 (≈ 166 µM) |
| CN1CCN(c2nc3c(cc2N)c(=O)c(C(=O)O)cn3C2CC2)CC1 | 2 (≈ 5.82 µM) |
| Cc1c(N2CC3CCC2CC3)c(N)cc2c(=O)c(C(=O)O)cn(C3CC3)c12 | 16 (≈ 43.5 µM) |

System: Shigella
Assay: Antibacterial activity tested against Shigella enteritidis
Type: functional
How it was run: as §1

| Compound | MIC [µg/mL] |
| --- | --- |
| CN1CCN(c2c(N)cc3c(=O)c(C(=O)O)cn(C4CC4)c3c2F)CC1 | 0.25 (≈ 0.694 µM) |
| Cc1c(N2CCCC(C)C2)c(N)cc2c(=O)c(C(=O)O)cn(C3CC3)c12 (stereo not given) | 1 (≈ 2.81 µM) |
| Cc1c(N2CCC(C)CC2)c([N+](=O)[O-])cc2c(=O)c(C(=O)O)cn(C3CC3)c12 | 64 (≈ 166 µM) |
| CN1CCN(c2nc3c(cc2N)c(=O)c(C(=O)O)cn3C2CC2)CC1 | 0.125 (≈ 0.364 µM) |
| Cc1c(N2CC3CCC2CC3)c(N)cc2c(=O)c(C(=O)O)cn(C3CC3)c12 | 3 (≈ 8.16 µM) |

System: Staphylococcus aureus
Assay: Antibacterial activity against Staphylococcus aureus ATCC 6538
Type: functional
How it was run: as §1

| Compound | MIC [µg/mL] |
| --- | --- |
| CN1CCN(c2c(N)cc3c(=O)c(C(=O)O)cn(C4CC4)c3c2F)CC1 | 4 (≈ 11.1 µM) |
| Cc1c(N2CCCC(C)C2)c(N)cc2c(=O)c(C(=O)O)cn(C3CC3)c12 (stereo not given) | 0.03 (≈ 0.0844 µM) |
| Cc1c(N2CCC(C)CC2)c([N+](=O)[O-])cc2c(=O)c(C(=O)O)cn(C3CC3)c12 | 32 (≈ 83 µM) |
| CN1CCN(c2nc3c(cc2N)c(=O)c(C(=O)O)cn3C2CC2)CC1 | 4 (≈ 11.6 µM) |
| Cc1c(N2CC3CCC2CC3)c(N)cc2c(=O)c(C(=O)O)cn(C3CC3)c12 | 0.03 (≈ 0.0816 µM) |

System: Staphylococcus aureus
Assay: Antibacterial activity against Staphylococcus aureus MPR 5
Type: functional
How it was run: as §1

| Compound | MIC [µg/mL] |
| --- | --- |
| CN1CCN(c2c(N)cc3c(=O)c(C(=O)O)cn(C4CC4)c3c2F)CC1 | 4 (≈ 11.1 µM) |
| Cc1c(N2CCCC(C)C2)c(N)cc2c(=O)c(C(=O)O)cn(C3CC3)c12 (stereo not given) | 0.06 (≈ 0.169 µM) |
| Cc1c(N2CCC(C)CC2)c([N+](=O)[O-])cc2c(=O)c(C(=O)O)cn(C3CC3)c12 | 2 (≈ 5.19 µM) |
| CN1CCN(c2nc3c(cc2N)c(=O)c(C(=O)O)cn3C2CC2)CC1 | 4 (≈ 11.6 µM) |
| Cc1c(N2CC3CCC2CC3)c(N)cc2c(=O)c(C(=O)O)cn(C3CC3)c12 | 0.03 (≈ 0.0816 µM) |

System: Enterococcus faecalis
Assay: Antibacterial activity tested against Streptococcus faecalis LEP Br
Type: functional
How it was run: as §1

| Compound | MIC [µg/mL] |
| --- | --- |
| CN1CCN(c2c(N)cc3c(=O)c(C(=O)O)cn(C4CC4)c3c2F)CC1 | 64 (≈ 178 µM) |
| Cc1c(N2CCCC(C)C2)c(N)cc2c(=O)c(C(=O)O)cn(C3CC3)c12 (stereo not given) | 2 (≈ 5.63 µM) |
| Cc1c(N2CCC(C)CC2)c([N+](=O)[O-])cc2c(=O)c(C(=O)O)cn(C3CC3)c12 | 32 (≈ 83 µM) |
| CN1CCN(c2nc3c(cc2N)c(=O)c(C(=O)O)cn3C2CC2)CC1 | 32 (≈ 93.2 µM) |
| Cc1c(N2CC3CCC2CC3)c(N)cc2c(=O)c(C(=O)O)cn(C3CC3)c12 | 4 (≈ 10.9 µM) |

System: Staphylococcus epidermidis
Assay: Antibacterial activity tested against Staphylococcus epidermidis CPHL A2
Type: functional
How it was run: as §1

| Compound | MIC [µg/mL] |
| --- | --- |
| CN1CCN(c2c(N)cc3c(=O)c(C(=O)O)cn(C4CC4)c3c2F)CC1 | 4 (≈ 11.1 µM) |
| Cc1c(N2CCCC(C)C2)c(N)cc2c(=O)c(C(=O)O)cn(C3CC3)c12 (stereo not given) | 0.125 (≈ 0.352 µM) |
| Cc1c(N2CCC(C)CC2)c([N+](=O)[O-])cc2c(=O)c(C(=O)O)cn(C3CC3)c12 | 4 (≈ 10.4 µM) |
| CN1CCN(c2nc3c(cc2N)c(=O)c(C(=O)O)cn3C2CC2)CC1 | 4 (≈ 11.6 µM) |
| Cc1c(N2CC3CCC2CC3)c(N)cc2c(=O)c(C(=O)O)cn(C3CC3)c12 | 0.25 (≈ 0.68 µM) |

System: Staphylococcus epidermidis
Assay: Antibacterial activity tested against Staphylococcus epidermidis HCF Berset C
Type: functional
How it was run: as §1

| Compound | MIC [µg/mL] |
| --- | --- |
| CN1CCN(c2c(N)cc3c(=O)c(C(=O)O)cn(C4CC4)c3c2F)CC1 | 8 (≈ 22.2 µM) |
| Cc1c(N2CCCC(C)C2)c(N)cc2c(=O)c(C(=O)O)cn(C3CC3)c12 (stereo not given) | 0.25 (≈ 0.703 µM) |
| Cc1c(N2CCC(C)CC2)c([N+](=O)[O-])cc2c(=O)c(C(=O)O)cn(C3CC3)c12 | 4 (≈ 10.4 µM) |
| CN1CCN(c2nc3c(cc2N)c(=O)c(C(=O)O)cn3C2CC2)CC1 | 4 (≈ 11.6 µM) |
| Cc1c(N2CC3CCC2CC3)c(N)cc2c(=O)c(C(=O)O)cn(C3CC3)c12 | 1 (≈ 2.72 µM) |
